Source: PubChem BioAssay (several laboratories)
A selection: hits, their analogues and other compounds. The true share with any hit is near 2.5%.
TRPC4 inh: TRPC4 (mouse) channel inhibition. Q9QUQ5. HEK293 TRPC4beta/mu-opioid, DAMGO-evoked Fluo4 calcium flux; active compounds read low. B-score at 10 µM. hit rate 0.39% among 300,000;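 active means B-score over 3 SD under the library average, no early fluorescence shift, positive overall ratio signal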
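Assay system: HEK293 cells with stable TRPC4beta plus mu-opioid receptor expression. Dosing: single dose. Measured by: Fluo4 Ca2+ flux fluorescence. Also added: DAMGO in two steps, submaximal then maximal. Read-out: B score from integrated Fluo4 fluorescence ratio.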
DSG3 Ab inh: human desmoglein-3 autoantibody binding inhibition | P32926 | DSG3-coupled beads, scFv-anti-DSG3-GFP binding, flow cytometry; active compounds read low | binding (percent of control), % at 10 µM | hit rate 0.48% among 310,000;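 active means binding more than 3 SD below its plate's average and above zero; inconclusive means below that plate limit but binding exactly zero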;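 further: hits lower antibody fragment binding to DSG3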
TRPC6 activator: mouse TRPC6 channel activation | AID 2550 | HEK293-TRPC6 membrane potential dye fluorescence; active compounds read high | hit rate 0.13% among 310,000 | B-score at 10 µM | Q61143;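 active means B-score of the integrated fluorescence ratio above library mean plus 3 SD, and starting fluorescence ratio within library mean plus 5 SD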;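 further: higher score means more depolarization so channel activation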
TRPC4 agonist: TRPC4 (mouse) channel activation; B-score at 10 µM; hit rate 0.49% among 310,000; Q9QUQ5; HEK293 TRPC4beta/mu-opioid, Fluo4 calcium fluorescence; active compounds read high;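 active means B-score above 5 SD of library B-scores, and initial fluorescence ratio not above library mean plus 5 SD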;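 further: positive B-score marks a calcium rise read as TRPC4 activation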
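System: HEK293 cells stably co-expressing mouse TRPC4beta and mu-opioid receptor; Schedule: Fluo4 dye loading 45 min at room temperature, 110 s recording; Detection: Fluo4 fluorescence, kinetic; Evaluation: B-scored integrated calcium fluorescence ratio; Controls: buffer (low) and maximal DAMGO (high).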
TRPC4 potent: TRPC4 (mouse) allosteric potentiation; Q9QUQ5; HEK293 TRPC4beta/mu-opioid, DAMGO EC20, Fluo-4 Ca2+ flux; active compounds read high; B-score at 10 µM; hit rate 0.42% among 310,000;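 active means B-score of calcium response area above 5 SD of library B-scores, with initial fluorescence ratio within 5 SD of library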
TRPC6 inhibitor: mouse TRPC6 channel inhibition | B-score at 10 µM | hit rate 1.1% among 310,000 | AID 2553 | HEK293-TRPC6, membrane potential dye, ACh-evoked depolarization; active compounds read low;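 active means B-score under library mean minus 3 SD, initial fluorescence not abnormally high, positive integrated signal ratio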;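 further: B-score derived from integrated fluorescence ratio over the kinetic read; more negative B-score means stronger inhibition of depolarization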
Each line names hits and unclear results; the compound was inactive in the other large screens.

O=C1c2ccccc2CN1Cc1ccccc1	none
C[C@H]1CN([C@@H](C)CO)C(=O)c2cc(Br)cnc2O[C@@H]1CN(C)C(=O)C1CCC1	none (no result: TRPC4 inh, TRPC6 activator, TRPC4 agonist, TRPC4 potent, TRPC6 inhibitor)
Cc1c(NC(=O)C2(c3ccccc3)CCOCC2)c(=O)n(-c2ccccc2)n1C	none
COc1ccc(C)cc1Nc1n[n+](-c2ccccc2)c(-c2c(Cl)cccc2Cl)s1	TRPC4 agonist 67, TRPC6 inhibitor -5.4 (no result: DSG3 Ab inh)
C[C@H](CO)N1C[C@H](C)[C@@H](CN(C)Cc2ccccc2)OCc2cnnn2CCCC1=O	DSG3 Ab inh 91 (no result: TRPC4 inh, TRPC6 activator, TRPC4 agonist, TRPC4 potent, TRPC6 inhibitor)
CCC(=O)Nc1nc2ccccc2n1CCN(CC)CC	TRPC4 potent 11
CC(NS(=O)(=O)c1ccc(Br)s1)c1ccccc1 (configuration not stated)	none
CC(C)CCc1noc(CN2CCN(c3ccc(Cl)cn3)CC2)n1	TRPC4 potent 16
O=C(NCCN1CCCC1)C(c1ccccc1)c1ccccc1	none
Cc1ccc(NS(=O)(=O)c2ccc(C(=O)NCc3ccccn3)cc2)cc1	TRPC4 agonist 44
COc1ccc(C)cc1NC(=O)NNC(=O)C(C)Oc1ccc([N+](=O)[O-])cc1 (configuration not stated)	none
Cc1ccc(S(=O)(=O)NC(=O)N2CCN(Cc3c(F)cccc3Cl)CC2)cc1	TRPC4 potent 21
O=C(CSc1nc(-c2ccc(F)cc2)cs1)Nc1ccccn1	DSG3 Ab inh 44
O=C1Nc2cc(C(=O)N3CCN(c4ccccc4F)CC3)ccc2NC1CSCc1ccccc1F (configuration not stated)	none (no result: DSG3 Ab inh)
Cc1cccc(OCc2nnc(SCC(=O)O)n2-c2ccccc2)c1	none
CCC(=O)Nc1ccc2c(c1)nc1n2CCN(CCOC)C1	none
O=C(CC1C(=O)NCCN1C(=O)Nc1ccccc1)Nc1cc(Cl)cc(Cl)c1 (configuration not stated)	TRPC4 potent 16
CC(NS(=O)(=O)OCC(Cl)(Cl)Cl)c1ccc(Br)cc1 (configuration not stated)	TRPC4 potent 15
CCN(CC(=O)Nc1cc(Cl)cc(Cl)c1)CC(=O)NC1CCS(=O)(=O)C1 (configuration not stated)	none (no result: TRPC4 inh, TRPC6 activator, TRPC4 agonist, TRPC4 potent, TRPC6 inhibitor)
Cc1c(NC(=O)COc2cccc(Cl)c2Cl)c(=O)n(-c2ccccc2)n1C	none
Cc1cc(/C=c2\sc3nc4ccccc4n3c2=O)c(C)n1-c1ccc(C(=O)O)cc1	none
CCC(=O)N1CCc2cc(S(=O)(=O)NCCCN(CC)Cc3ccccc3)ccc21	TRPC4 agonist 50
CCOC(=O)C1(Cc2cccc(Cl)c2)CCCN(CCO)C1 (configuration not stated)	none
Cc1cc(C)n2nc(-c3ccc(Cl)cc3)cc2n1	none
CCCCCC(=O)Nc1nc(C)c(-c2csc(Nc3cc(Cl)ccc3OC)n2)s1	DSG3 Ab inh 78.6
CC(C)OC(=O)c1c2nc3ccccc3nc2n2c1[nH]c(=O)c1ccccc12	TRPC4 potent 10 (no result: DSG3 Ab inh)
CC1CC(C)CN(CCCNC(=O)c2ccc3c(c2)NC(=O)CS3)C1 (configuration not stated)	TRPC4 agonist 69
O=S(=O)(NCc1ccccn1)c1ccc2ccccc2c1	none
Cc1ccsc1CNC1C2CC3CC(C2)CC1C3 (configuration not stated)	none
O=C(NC1CCCCC1)N(CCN1CCOCC1)Cc1cc2cc3c(cc2[nH]c1=O)OCCO3	none
COC(=O)C(Cc1csc2ccc(Cl)cc12)NC(=O)c1ccc(Cl)cc1 (configuration not stated)	none
COc1ccc(NC(=O)N2CCC(c3nc(-c4cccs4)no3)CC2)cc1	none
CC(C)NC[C@@H](O)c1ccc(O)c(O)c1	none
Cc1ccc(Cl)cc1NC(=S)N(CCCN1CCOCC1)Cc1ccco1	none
